As a reminder, the Cmax is the peak of the concentration-time curve.

The values that follow come from ChEMBL document CHEMBL3868590, “Quambalarine B, a Secondary Metabolite from Quambalaria cyanescens with Potential Anticancer Properties” (J Nat Prod, 2016).

In series [1] the test system is Jurkat. Kind of series: Cytostatic activity against eFluor670-labelled human Jurkat cells assessed as live cells at 10 ng/ml measured on day 1 post dose by Hoechst-33258 staining-based FACS analysis (reference value: 98.2%). The format is functional.
For series [2], the system named is Jurkat. The series is described as follows: Cytostatic activity against eFluor670-labelled human Jurkat cells assessed as live cells at 10 ng/ml measured on day 3 post dose by Hoechst-33258 staining-based FACS analysis (reference value: 98.3%). It is filed as functional.
Series [3] concerns REH. The series is described as follows: Cytostatic activity against eFluor670-labelled human REH cells assessed as live cells at 20 ng/ml measured immediately after compound addition by Hoechst-33258 staining-based FACS analysis (reference value: 44.1%). It is filed as functional. (Flow cytometry measures light scatter and fluorescence of single cells or particles in a stream.)

Series [4] concerns NALM-6. Kind of series: Cytostatic activity against eFluor670-labelled human NALM6 cells assessed as live cells at 5 ng/ml measured on day 3 by Hoechst-33258 staining-based FACS analysis (reference value: 98.6%). The format is functional.
Series [5] has as its system NALM-6. Kind of series: Cytostatic activity against eFluor670-labelled human NALM6 cells assessed as live cells at 5 ng/ml measured on day 1 by Hoechst-33258 staining-based FACS analysis (reference value: 95.5%). The format is functional.
The subject of series [6] is NALM-6. The series is described as follows: Cytostatic activity against eFluor670-labelled human NALM6 cells assessed as live cells at 5 ng/ml measured on day 4 by Hoechst-33258 staining-based FACS analysis (reference value: 98.6%). The format is functional.
Series [7] concerns REH. The series is described as follows: Cytostatic activity against eFluor670-labelled human REH cells assessed as live cells at 20 ng/ml measured on day 2 by Hoechst-33258 staining-based FACS analysis (reference value: 90.8%). It is filed as functional.
Series [8] has as its system REH. Kind of series: Cytostatic activity against eFluor670-labelled human REH cells assessed as live cells at 20 ng/ml measured on day 1 by Hoechst-33258 staining-based FACS analysis (reference value: 89.8%). The format is functional.
The test system of series [9] is Jurkat. Kind of series: Cytostatic activity against eFluor670-labelled human Jurkat cells assessed as live cells at 10 ng/ml measured immediately after compound addition by Hoechst-33258 staining-based FACS analysis (reference value: 98.2%). The format is functional.
In series [10] the test system is REH. Kind of series: Cytostatic activity against eFluor670-labelled human REH cells assessed as live cells at 20 ng/ml measured on day 5 by Hoechst-33258 staining-based FACS analysis (reference value: 85.6%). The format is functional.
For series [11], the system named is NALM-6. The series is described as follows: Cytostatic activity against eFluor670-labelled human NALM6 cells assessed as live cells at 5 ng/ml measured on day 5 by Hoechst-33258 staining-based FACS analysis (reference value: 98.6%). The format is functional.
A short description of series [12]: Cytotoxicity against PHA/LPS-stimulated CD3-positive T-lymphocytes in eFluor-670-labeled human PBMC assessed as divided cells at 5 ng/ml administered post 18 hrs of PHA/LPS-stimulation measured after 72 hrs by Hoechst-33258 staining-based FACS analysis (reference value: 24.2%). As to conditions: t-cell. The format is toxicity. In a few lines: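 PBMC were labelled with 1 μmol/L CPD, stimulated with PHA (5 μg/mL) plus LPS (1 μg/mL), and seeded at 3 × 10^5 cells/well in 300 μL. Compound was added after 18 h and left for 72 h. Cells were stained with anti-CD3. Unstimulated cells set the CPD+ gate. Proliferation index, division index and % divided were calculated for CPD+CD3+ Hoechst-negative cells.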

The test system of series [13] is NALM-6. Kind of series: Cytostatic activity against eFluor670-labelled human NALM6 cells assessed as live cells at 5 ng/ml measured on day 2 by Hoechst-33258 staining-based FACS analysis (reference value: 97.7%). It is filed as functional.
For series [14], the system named is NALM-6. Kind of series: Cytostatic activity against eFluor670-labelled human NALM6 cells assessed as live cells at 5 ng/ml measured immediately after compound addition by Hoechst-33258 staining-based FACS analysis (reference value: 95.8%). It is filed as functional.
In series [15] the test system is Jurkat. Kind of series: Cytostatic activity against eFluor670-labelled human Jurkat cells assessed as live cells at 10 ng/ml measured on day 4 post dose by Hoechst-33258 staining-based FACS analysis (reference value: 97.3%). It is filed as functional.
Series [16] has as its system Jurkat. Kind of series: Cytostatic activity against eFluor670-labelled human Jurkat cells assessed as live cells at 10 ng/ml measured on day 2 post dose by Hoechst-33258 staining-based FACS analysis (reference value: 97%). It is filed as functional.
Series [17] deals with REH. The series is described as follows: Cytostatic activity against eFluor670-labelled human REH cells assessed as live cells at 20 ng/ml measured on day 4 by Hoechst-33258 staining-based FACS analysis (reference value: 88%). It is filed as functional.
In series [18] the test system is Jurkat. The series is described as follows: Cytostatic activity against eFluor670-labelled human Jurkat cells assessed as live cells at 10 ng/ml measured on day 5 post dose by Hoechst-33258 staining-based FACS analysis (reference value: 97%). The format is functional.
A short description of series [19]: Cmax in human. It is filed as ADME.

Where only a bound is given, the exact number is not on record here.

As to `COc1cccc2c1C(=O)c1c(O)c3c(c(O)c1C2=O)C[C@@](O)(C(=O)CO)C[C@@H]3O[C@H]1C[C@H](N)[C@H](O)[C@H](C)O1` [DOXORUBICIN], the Activity is 97% with Jurkat [1]; 42.8% in the series with Jurkat [2]; 44.1% with REH [3]; 96.3% with NALM-6 [4]; 95.2% in the series on NALM-6 [5]; 93.8% with NALM-6 [6]. Moreover, the Activity with REH [7] was 26.7%; in the series with REH [8], 73.5%; in the series with Jurkat [9], 98.2%; in the series on REH [10] it was 1.19%; in the series on NALM-6 [11], 87.8%; in series [12], 18.1%. Moreover, the Activity is reported as 96.5% in the series with NALM-6 [13]; 95.8% with NALM-6 [14]; 9.46% in the series on Jurkat [15]; 78.5% in the series on Jurkat [16]; 2.72% in the series on REH [17]; 10.5% in the series on Jurkat [18].
On to `CN(Cc1cnc2nc(N)nc(N)c2n1)c1ccc(C(=O)N[C@@H](CCC(=O)O)C(=O)O)cc1` [METHOTREXATE], for which the highest concentration (Cmax) in series [19] was more than 1000 µM.
